Active and inactive are the calls of the source. No cut-off for these calls is given here.

Broadly, the ED50 is the dose that gives a 50% effect, or the effect in half of the subjects. A word on the TD50: it is the dose at which the toxic effect under study appears in half of the subjects. Low readings indicate greater toxicity, high ones lower toxicity.

Series [1] is filed under the species Rattus norvegicus. The series can be described thus: Protective index, ratio of TD50 for rat by rotarod test to ED50 for rat by MES test. The series is classed as functional. Background: Falling from the rotarod earlier than controls is read as motor impairment.
The species named for series [2] is Rattus norvegicus. The series can be described thus: Anticonvulsant activity in rat assessed as inhibition of maximal electroshock-induced electrical stimulus. The series is classed as functional. In general terms: In the maximal electroshock model the usual endpoint is tonic extension of the hind limbs.
Series [3] has as its system Mus musculus. The series can be described thus: Anticonvulsant activity in ip dosed CF1 albino mouse assessed as inhibition of subcutaneous pentylenetetrazole-induced electrical stimulus at 300 mg/kg after 0.5 hr. Also noted: dose 300 mg/kg. The series is classed as functional, organism-based. A digest of the protocol:
(§1)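 Male CF-1 mice injected intraperitoneally at 30, 100 and 300 mg/kg, suspended in 0.5% methylcellulose/water. MES or subcutaneous pentylenetetrazole challenge at 0.5 and 4 h; selected compounds also at 1 or 2 h.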

Series [4] concerns Mus musculus. The series can be described thus: Neurotoxicity in ip dosed CF1 albino mouse at 300 mg/kg after 4 hrs by rotarod test. The series is classed as toxicity, organism-based. Also noted: dose 300 mg/kg, route intraperitoneal. The note with it: in vivo. Put shortly:
(§2)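 CF-1 mice given 30, 100 or 300 mg/kg ip in 0.5% methylcellulose/water, examined at 0.5 and 4 h. Rotorod test: neurotoxicity is the inability to keep equilibrium on the rod for a given time. Value is the minimum dose giving motor impairment; a dash means none at 300 mg/kg.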

Series [5] can be described thus: Lipophilicity, log kw of compound by RP-HPLC. The series is classed as physicochemical. A digest of the protocol: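 RP-HPLC on a C18 end-capped column at room temperature, with UV detection at 214 nm and uracil as the unretained marker. Capacity factor k = (tr − t0)/t0, from the mean of three measurement sets. log k extrapolated to 100% water (log k = log kw − Sφ) to give log kw.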

Series [6] deals with Mus musculus. The series can be described thus: Neurotoxicity in ip dosed CF1 albino mouse after 0.5 hr by rotarod test. The series is classed as toxicity, organism-based. The following applies: in vivo. A digest of the protocol:
as §2

Series [7] relates to Mus musculus. The series can be described thus: Anticonvulsant activity in ip dosed CF1 albino mouse assessed as inhibition of subcutaneous pentylenetetrazole-induced electrical stimulus at 300 mg/kg after 4 hrs. The series is classed as functional, organism-based. Further details: dose 300 mg/kg. Put shortly: as §1
For series [8], the system named is Mus musculus. The series can be described thus: Anticonvulsant activity in ip dosed CF1 albino mouse assessed as inhibition of maximal electroshock-induced electrical stimulus after 0.5 hr. The series is classed as functional. Put shortly:
as §1

Series [9] relates to Rattus norvegicus. The series can be described thus: Antiepileptic activity in pilocarpine-induced status prevention in Sprague-Dawley rat assessed as weight change in post first stage 3 seizure at 65 mg/kg after 24 hrs. The series is classed as functional. A digest of the protocol: (§3)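 Pilocarpine-induced status prevention in rats. Compound given ip at time zero (65 or 450 mg/kg), followed by a challenge dose of pilocarpine. Seizure severity scored on the Racine scale. Average weight change (g, ±SEM) recorded for protected and non-protected rats.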

Series [10] relates to Mus musculus. The series can be described thus: Anticonvulsant activity in ip dosed CF1 albino mouse assessed as inhibition of maximal electroshock-induced electrical stimulus at 300 mg/kg after 4 hrs. Further details: dose 300 mg/kg. The series is classed as functional, organism-based. A digest of the protocol: as §1
Series [11] has as its system Mus musculus. The series can be described thus: Anticonvulsant activity in ip dosed CF1 albino mouse assessed as inhibition of subcutaneous pentylenetetrazole-induced electrical stimulus after 0.5 hr. The series is classed as functional. A digest of the protocol:
as §1

In series [12] the test system is Mus musculus. The series can be described thus: Neurotoxicity in ip dosed CF1 albino mouse after 4 hrs by rotarod test. The following applies: in vivo. The series is classed as toxicity, organism-based. Put shortly:
as §2

Series [13] is described as follows: Neurotoxicity in po dosed Sprague-Dawley rat after 2 hrs by rotarod test. The series is classed as toxicity, organism-based. The note with it: in vivo.
Series [14] concerns Rattus norvegicus. The series can be described thus: Anticonvulsant activity in Sprague-Dawley rat assessed as protection against seizure at 30 mg/kg, po after 0.5 hr by maximal electroshock test. The series is classed as functional. A digest of the protocol:
(§4)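 Male Sprague–Dawley rats; compound suspended in 0.5% methylcellulose/water and given orally at a fixed 30 mg/kg, four rats per time point. MES test run at 0.25, 0.5, 1, 2 and 4 h after dosing, with motor impairment checked in parallel. Read-out: number of rats of four protected.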

The test system of series [15] is Rattus norvegicus. The series can be described thus: Anticonvulsant activity in Sprague-Dawley rat assessed as protection against seizure at 30 mg/kg, po after 1 hr by maximal electroshock test. The series is classed as functional. Put shortly: as §4
For series [16], the system named is Rattus norvegicus. The series can be described thus: Anticonvulsant activity in Sprague-Dawley rat assessed as protection against seizure at 30 mg/kg, po after 4 hrs by maximal electroshock test. The series is classed as functional. A digest of the protocol:
as §4

The subject of series [17] is Mus musculus. The series can be described thus: Anticonvulsant activity in ip dosed CF1 albino mouse assessed as inhibition of maximal electroshock-induced electrical stimulus at 300 mg/kg after 0.5 hr. The series is classed as functional, organism-based. Also noted: dose 300 mg/kg. Put shortly:
as §1

Series [18] deals with Rattus norvegicus. The series can be described thus: Antiepileptic activity in pilocarpine-induced status prevention in Sprague-Dawley rat assessed as weight change in post first stage 3 seizure at 450 mg/kg after 24 hrs. The series is classed as functional. Put shortly: as §3
Series [19] has as its system Mus musculus. The series can be described thus: Anticonvulsant activity in ip dosed CF1 albino mouse assessed as inhibition of maximal electroshock-induced electrical stimulus after 2 hrs. The series is classed as functional. Put shortly:
as §1

Series [20] relates to Mus musculus. The series can be described thus: Anticonvulsant activity in ip dosed CF1 albino mouse assessed as inhibition of subcutaneous pentylenetetrazole-induced electrical stimulus after 4 hrs. The series is classed as functional. Put shortly:
as §1

The test system of series [21] is Mus musculus. The series can be described thus: Anticonvulsant activity in ip dosed CF1 albino mouse assessed as inhibition of maximal electroshock-induced electrical stimulus after 4 hrs. The series is classed as functional. A digest of the protocol: as §1
Series [22] has as its system Rattus norvegicus. The series can be described thus: Anticonvulsant activity in Sprague-Dawley rat assessed as protection against seizure at 30 mg/kg, po after 0.25 hr by maximal electroshock test. The series is classed as functional. A digest of the protocol: as §4
Series [23] is filed under the species Rattus norvegicus. The series can be described thus: Protective index, ratio of TD50 for Sprague-Dawley rat by rotarod test to ED50 for Sprague-Dawley rat by MES test after 0.5 hr. The series is classed as functional. A digest of the protocol: (§5)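 Oral dosing in male Sprague–Dawley rats at the previously estimated time of peak effect. Groups of eight rats received various doses until at least three points fell between 10 and 90% MES protection or minimal neurotoxicity (rotorod). ED50 and TD50 with 95% confidence intervals from regression of the plotted data; protective index = TD50/ED50.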

The test system of series [24] is Rattus norvegicus. The series can be described thus: Anticonvulsant activity in Sprague-Dawley rat assessed as protection against seizure at 30 mg/kg, po after 2 hrs by maximal electroshock test. The series is classed as functional. A digest of the protocol:
as §4

Series [25] relates to Rattus norvegicus. The series can be described thus: Anticonvulsant activity in po dosed Sprague-Dawley rat assessed as inhibition of maximal electroshock-induced electrical stimulus after 0.5 hr. The series is classed as functional. A digest of the protocol: as §5
Series [26] can be described thus: Neurotoxicity in po dosed Sprague-Dawley rat after 0.5 hr by rotarod test. The series is classed as toxicity, organism-based. The following applies: in vivo. A digest of the protocol: as §5

With `O=C1CC2(CCCC2)C(=O)N1Nc1ccccc1`, in series [1], the “Ratio TD50/ED50” value came out at 3.44. In addition, in series [2], the ED50 came to 76.3 mg/kg.

In the case of `CC1(C)CC(=O)N(Nc2cccc(Cl)c2)C1=O`, the outcome in [3], in series [7] and in series [10] was inactive. Moreover, the Activity result in series [4] was “Not Active”; in series [6], 300 mg/kg; in series [8], 100 mg/kg; in series [9], 15 g. Also, the “log K” value in [5] amounted to 2.071.

Consider `O=C1NC(=O)C(c2ccccc2)(c2ccccc2)N1` [PHENYTOIN], for which the Activity in series [11] worked out at 30 mg/kg; in series [12], 100 mg/kg; in series [6], 100 mg/kg; in series [8], 30 mg/kg. In [13], this molecule had a TD50 at 2 h of more than 500 mg/kg. The result in [14] was Active. In addition, the result in series [15] and in series [16] was inactive.

On to `Cc1ccc(NN2C(=O)C3CCCCC3C2=O)cc1` (centres undefined), for which the result in [3], in series [7], in series [10] and in [17] was inactive. The Activity result is “Not Active” in [4], 300 mg/kg in series [6] and 10.2 g in series [18]. Also, in [5], the “log K” value is 2.028.

On to `CCC1(CC)CC(=O)N(Nc2ccc(Cl)cc2)C1=O`, for which the Activity is 100 mg/kg in series [11]; 100 mg/kg in series [19]; 300 mg/kg in [12]; 300 mg/kg in series [6]; 300 mg/kg in series [20]; 300 mg/kg in [21]. Besides, the “log K” value in [5] was 2.314. In series [17], the result was inactive.

Take `CC1(C)CC(=O)N(Nc2ccccc2)C1=O`: the Activity entry was “Not Active” in series [4]; 300 mg/kg in series [11]; 25% in [22]; 100 mg/kg in series [6]; 300 mg/kg in series [8]; 50% in series [15]. In [5], the “log K” value amounted to 1.471. For the same molecule, in [23], the “Ratio TD50/ED50” value stood at 7.15. Further, the outcome in series [7], in series [24], in series [14], in series [10] and in series [16] was inactive. For the same molecule, in [25], the ED50 stood at 69.9 mg/kg. The molecule further displayed a TD50 at 0.5 h in [26] of 500 mg/kg.

The values above are taken from ChEMBL document CHEMBL1157190, “Design, synthesis, and anticonvulsant activity of N-phenylamino derivatives of 3,3-dialkyl-pyrrolidine-2,5-diones and hexahydro-isoindole-1,3-diones” (Bioorg Med Chem, 2008).
